The sample as a whole holds a higher share of hits than the screen did.
H69AR inhibit = blocks growth of human H69AR lung tumor cells; H69AR lung tumor viability, ATP luminescence, 72 h; stronger effect = lower value; viability, % at 10 µM; 85,000 compounds, 6% hits; AID 598;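 active = viability at or below 40%; inactive = viability above 40%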;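 also: multidrug resistant small cell line overexpressing MRP-1 efflux transporter; 100% = mean luminescence of untreated control wells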
HCT116 bCat-KO = beta-catenin-lacking colon tumor cell growth suppression. HCT116 beta-catenin knockout viability, CellTiter-Glo, 60 h; stronger effect = lower value. viability, % at 10 µM. 140,000 compounds, 1.5% hits. AID 818;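 active = viability at or under a set limit, the compound median less 4 SD, cut at about 6% in these data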;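 also: 0% = Hyamine 1622 control at 20 µM and 100% = untreated cell control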
Fibroblast inh = blocks proliferation of human lung fibroblasts | AID 719 | LL 47 human lung fibroblast viability, ATP luminescence; stronger effect = lower value | viability, % at 10 µM | 85,000 compounds, 1.1% hits;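 active = viability at or below 50% in the single dose screen; inactive = viability above 50%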;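 also: compound exposure lasted 72 h before the ATP readout; 100% = median luminescence of untreated cell-only wells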
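Assay system: human lung fibroblast line LL 47, low passage. Input: 1,150 fibroblasts seeded per well. Times: overnight cell rest, 72 h compound treatment at 37 °C. Evaluation: % viability of median cell-only signal. Technique: luminescent ATP detection, CellTiter-Glo. Control set: cell-only wells, no compound.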
HCT116 PTEN-null = suppresses growth of cells with PTEN deletion | AID 827 | viability, % at 10 µM | 140,000 compounds, 1.2% hits | HCT116 PTEN-null viability, CellTiter-Glo, 60 h; stronger effect = lower value;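 active = viability at or below a set limit, 4 SD under the median of all tested compounds, cut at about 3.7% in these data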;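 also: PTEN knockout HCT116 line with beta catenin targeted HCT116 as companion control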
HUVEC inhibit = inhibitors of human endothelial cell proliferation | 86,000 compounds, 1.1% hits | HUVEC proliferation, CellTiter-Glo luminescence, 72 h; stronger effect = lower value | AID 648 | viability, % at 10 µM (by protocol);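 active = viability at or below 30%; inactive = viability above 30%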;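 also: 100% = median luminescence of DMSO-only cell control wells on each plate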
* = called active by the depositor; x = not tested or not shown.

SMILES | H69AR inhibit | HCT116 bCat-KO | Fibroblast inh | HCT116 PTEN-null | HUVEC inhibit
Cc1cc2oc(=O)cc(CN3CCN(S(=O)(=O)c4cccs4)CC3)c2cc1C | x | 81 | x | 86 | x
CCc1ccc(C2CC(c3cccc(Cl)c3)n3nc(N)nc3N2)cc1 (stereo not drawn) | 38* | 69 | 103 | 63 | 97
Cn1c(=O)c2c(nc(CN3CCN(CCO)CC3)n2Cc2cccc3ccccc23)n(C)c1=O | 86 | 76 | 99 | 79 | 95
Cc1ccccc1Sc1ncnc2onc(C)c12 | 43 | 82 | 96 | 83 | 81
COc1cccc(C2=NOC(C(=O)Nc3cc(C)nn3-c3ccccc3)C2)c1OC (stereo not drawn) | 32* | 57 | 90 | 53 | 75
C=CCc1cccc([C@@H]2[C@@H](C)CC[C@H]3C(=O)N4[C@@H](c5cc(OC)c(OC)c(OC)c5)c5[nH]c6ccccc6c5C[C@H]4C(=O)N23)c1 | x | 57 | x | 69 | x
CCN(CC)CCCNc1nc2cc(OC)c(OC)cc2c2nc(-c3cccnc3)nn12 | 65 | 1.7* | 71 | 1.6* | 76
O=C(Cn1c(=O)n(CCCC(=O)NC2CCCC2)c(=O)c2ccccc21)NCCC1=CCCCC1 | 29* | 5.3* | 49* | 2.8* | 85
CCNc1ccc2noc3c2c1C(=O)c1ccccc1-3 | 18* | 33 | 87 | 46 | 69
CCn1c2ccccc2c2nnc(SCc3ccccc3)nc21 | 61 | 76 | 89 | 68 | 90
Cc1ccc(C)c(NC(=S)NC(NC(=O)OCc2ccccc2)C(Cl)(Cl)Cl)c1 (stereo not drawn) | x | 84 | x | 92 | x
CN(C)c1cc(-c2ccccc2)nc(N)n1 | 40* | 55 | 92 | 48 | 72
COc1ccc(-n2c(SCC(=O)Nc3ccc4c(c3)OCO4)nc3ccccc3c2=O)cc1 | 95 | 96 | 99 | 86 | 85
CC(=O)O[C@]1(C(C)=O)CC[C@H]2[C@@H]3C[C@H](C)C4=CC(=O)CC[C@]4(C)[C@H]3CC[C@@]21C | 5.1* | 72 | 91 | 74 | 102
CCOc1ccc2[nH]c(=O)c(CN(CCc3ccccc3)C(=O)N3CCCC3)cc2c1 | x | 70 | x | 66 | x
CCOC(=O)Nc1sc2c(c1C#N)CCC(C)C2 (stereo not drawn) | 99 | 89 | 83 | 104 | 98
Cc1oc(-c2cccc(Cl)c2)nc1CN1CCC(C(=O)NCc2ccco2)CC1 | 83 | 97 | 102 | 93 | 83
CN(C)CC/C=C1/c2ccccc2Sc2c(O)cc(Cl)cc21 | 6.3* | 14 | 54 | 20 | 50
CC(=O)c1c(C)[nH]c(C(=O)OCC(=O)Nc2ncc(Cl)c(C)c2Cl)c1C | 85 | 96 | x | 98 | 94
Cc1nn(CC(O)Cn2c3c(c4ccccc42)CCN(C)C3=O)c(C)c1Br (stereo not drawn) | 38* | 79 | 98 | 69 | 83
COc1ccc(CCNC(=O)CSc2nncs2)cc1 | x | 101 | x | 106 | x
COc1ccc(OC)c(Nc2nc(-c3sc(C)nc3C)cs2)c1 | 26* | 94 | 94 | 76 | 58
COc1cc2c(cc1Cl)/C(=C\CCN(C)C)c1ccccc1S2 | x | 13 | x | 13 | x
Cc1ccccc1NCC(=O)N/N=C/C(Br)=C/c1ccccc1 | 11* | 55 | 71 | 43 | 30
Cc1ccc(N(CC(O)Cn2c3ccccc3c3ccccc32)S(C)(=O)=O)c(C)c1 (stereo not drawn) | 17* | 66 | 90 | 53 | 61
SMILES | H69AR inhibit | HCT116 bCat-KO | Fibroblast inh | HCT116 PTEN-null | HUVEC inhibit
C(=N\Nc1ncnc2sc3c(c12)CCC3)/c1ccncc1 | x | 10 | x | 3.3* | x
CC1CC1C(=O)OCC(=O)NCc1ccccc1Cl (stereo not drawn) | 29* | 98 | 94 | 101 | 82
O=C(Cc1ccc(Br)cc1)OCC(=O)N1CCc2ccccc2C1 | x | 97 | x | 100 | x
Cc1ccc(-c2nc(S(=O)(=O)c3ccc(F)cc3)c(SCC(=O)NCC3CCCO3)o2)cc1 (stereo not drawn) | 86 | 85 | 94 | 88 | 106
CCOc1ccccc1C(=O)N1CCCCC1C (stereo not drawn) | 94 | 94 | 93 | 95 | 113
NS(=O)(=O)c1ccc(NC(=S)Nc2nn(Cc3ccc(Cl)cc3Cl)cc2Cl)cc1 | x | 81 | x | 84 | x
O=C(CSc1nnc(-c2ccccc2F)n1C1CC1)Nc1cccnc1Cl | x | 82 | x | 96 | x
Cc1cccc(CSc2cccc3cccnc23)c1 | x | 4.9* | x | 2.8* | x
CCOC(=O)c1c(Nc2ccc(Cl)cc2)sc(/C=C2\C=Nc3ccccc32)c1O | 2.7* | 37 | 46* | 14 | 12*
O=C(Nc1nnc(-c2ccc3c(c2)OCCO3)o1)c1ccc(Cc2ccccc2)cc1 | 37* | 18 | 89 | 19 | 9.6*
CC(C)COc1cccc(C(=O)NC(=S)NCc2cccnc2)c1 | x | 91 | x | 94 | x
O=C1CC(Sc2ncccn2)C(=O)N1c1ccccc1 (stereo not drawn) | 97 | 114 | 105 | 103 | 104
COc1ccc(NC(=O)Cn2nnc(C(=O)NCc3ccccc3)c2N)cc1Cl | 28* | 54 | 94 | 62 | 70
CC(OC(=O)c1cccc(NS(C)(=O)=O)c1)C(=O)Nc1ccc(N2CCOCC2)cc1 (stereo not drawn) | 94 | 85 | 107 | 84 | 96
COc1ccc2cc3cc(C(=O)Nc4ccc5c(c4)OCCO5)oc3nc2c1 | 40* | 86 | 91 | 81 | 26*
CCOc1ccc(C2=Nn3c(nnc3-c3ccco3)SC2)cc1 | 76 | 98 | 93 | 98 | 98
CC(C)CNC(=O)COc1cccc(C(=O)NCc2ccccc2)c1 | x | 86 | x | 86 | x
CC1CCCC(n2c(=S)[nH]c3ccccc3c2=O)C1C (stereo not drawn) | 22* | 84 | 90 | 78 | 72
COc1cccc(C(=O)/C=C/Nc2cc(C)ccc2O)c1 | 8.9* | 66 | 91 | 70 | 69
COC1(OC)C(/C=C/c2ccc(Cl)cc2)C(C#N)(C#N)C1(OC)OC (stereo not drawn) | -0.4* | 4.2* | 52 | 3.0* | 7.0*
CCCc1nc(-c2cc3ccc(C)cc3[nH]c2=O)no1 | 101 | 83 | 99 | 89 | 94
Cc1ccc(-n2nnnc2SCC(=O)Nc2ccc3c(c2)COC3=O)cc1C | 95 | 83 | 27* | 80 | 89
Cc1cc(C)c2c3c(cn2n1)c(=O)n(C)c(=O)n3C | 73 | x | 99 | x | 93
Cc1nnc(NC(=O)c2ccc(S(=O)(=O)N(C)Cc3ccccc3)cc2)o1 | 24* | 38 | 97 | 34 | 85
NC(=O)[C@@H]1CCCNc2c(I)cc([N+](=O)[O-])cc2C(=O)N[C@@H](CO)C(=O)NCC(=O)N1 | x | 89 | x | 93 | x
SMILES | H69AR inhibit | HCT116 bCat-KO | Fibroblast inh | HCT116 PTEN-null | HUVEC inhibit
O=C(CN1C(=O)C2C3c4ccccc4C(c4ccccc43)C2C1=O)Nc1cccc(C(=O)O)c1 (stereo not drawn) | x | 98 | x | 100 | x
Cc1ccn2c(Nc3ccccc3C)c(-c3ccncc3)nc2c1 | x | 66 | x | 75 | x
O=S(=O)(NCc1ccccc1)c1ccc(S(=O)(=O)N(Cc2ccccn2)Cc2ccco2)cc1 | 67 | 85 | 85 | 90 | 61
CCOC(=O)c1sc(NC(=O)CCn2nnc3ccccc32)c(C(=O)OCC)c1C | 36* | x | 95 | x | 57
O=C(/C=C1\NCC2c3ccccc3CCN2C1=O)c1ccccc1 (stereo not drawn) | x | 91 | x | 90 | x
CCC(=O)N1CCN(c2nc(-c3ccccc3)c3c(c2C#N)CCCC3)CC1 | 81 | 89 | 92 | 88 | 76
Cc1sc(NC(=O)c2ccc(Br)s2)c(C(N)=O)c1C | 50 | 84 | 84 | 85 | 94

Screening results: PubChem, SRMLSC
